PABP FP inh: blocks human PABP binding to poly(A) RNA; hit rate 1% among 290,000; inhibition, % at 35 µM; P11940; fluorescence polarization;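 note: calls also rest on retests at 20 µM and on dose response follow-up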
Target sequence (P11940 whole entry, looked up): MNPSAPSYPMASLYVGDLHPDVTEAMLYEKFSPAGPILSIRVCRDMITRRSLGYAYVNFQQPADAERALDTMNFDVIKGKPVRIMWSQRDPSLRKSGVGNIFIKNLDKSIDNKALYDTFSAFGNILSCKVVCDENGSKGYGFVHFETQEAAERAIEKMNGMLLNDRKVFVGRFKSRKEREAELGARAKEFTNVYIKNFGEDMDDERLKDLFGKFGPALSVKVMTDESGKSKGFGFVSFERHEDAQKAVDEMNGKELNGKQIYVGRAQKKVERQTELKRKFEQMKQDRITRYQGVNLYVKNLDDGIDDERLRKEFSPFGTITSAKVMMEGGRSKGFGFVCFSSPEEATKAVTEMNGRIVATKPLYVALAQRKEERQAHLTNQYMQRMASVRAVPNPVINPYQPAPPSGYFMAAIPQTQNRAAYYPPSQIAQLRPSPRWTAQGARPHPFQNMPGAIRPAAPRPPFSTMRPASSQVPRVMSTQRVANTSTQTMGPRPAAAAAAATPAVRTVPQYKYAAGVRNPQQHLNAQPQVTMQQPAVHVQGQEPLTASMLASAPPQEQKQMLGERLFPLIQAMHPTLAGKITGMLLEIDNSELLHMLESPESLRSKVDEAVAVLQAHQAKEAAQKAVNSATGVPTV
eIF4H inh: inhibitors of RNA binding by human eIF4H; Q15056; eIF4H fluorescence polarization binding assay; inhibition, % at 35 µM; hit rate 0.94% among 290,000; AID 2012;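 note: calls also rest on retests at 20 µM and on dose response follow-up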
PABP1 MLLE inh: inhibitors of microRNA-mediated deadenylation, human PABP1 MLLE binding; GST-MLLE / FITC-PAM2 fluorescence polarization; P11940; hit rate 0.36% among 360,000; inhibition, % at 20 µM; in the data active = inhibition above about 35%, passing the limit was not always enough
core dimer inh: HCV core protein dimerization inhibition; TR-FRET GST/Flag-core106 dimerization, 1536-well; inhibition, % at 5 µM; hit rate 0.33% among 300,000; AID 1899;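 active = inhibition above the mean of all tested compounds plus 3 SD, set per screening campaign, cut at about 45% in these data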
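Assay system: Tagged HCV core106 pair (GST and Flag) | Buffer or medium: KF-containing HEPES buffer, pH 7.45, DTT, CHAPS, BSA | Also added: Eu donor and XL665 acceptor anti-tag antibodies | Dosing: One concentration, 5 µM, in 0.5% DMSO | Timing: 4 h at 22.5 °C | Technique: TR-FRET 671 and 617 nm emission | Repeats: Singlicate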
NS3 helicase inh: HCV NS3 helicase inhibition; NS3 helicase DNA unwinding, Cy5 molecular beacon fluorescence; inhibition, % at 10.9 µM; hit rate 0.56% among 290,000; AID 1800;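 active = inhibition above the mean of all tested compounds plus 3 SD, set per campaign, cut at about 35% in these data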
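Measured by: Cy5 fluorescence, 0 and 60 min reads / Assay system: NS3 helicase fragment of HCV / Control set: low DMSO, high thioflavine S at 110 µM / Times: 1 h reaction at 25 °C, ATP-initiated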
DNA FID counter: counter-screen for HCV NS3 helicase inhibitors: DNA intercalator displacement | DNA fluorescent intercalator displacement, fluorescence | inhibition, % at 7.9 µM | hit rate 0.17% among 290,000 | AID 1845; in the data active = inhibition above about 37%;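 note: higher means more ethidium bromide displaced from hairpin DNA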
A number is an active result. Rows were chosen to be rich in hits. Some 2% of all compounds tested hit in one or more screens of this group. Unless noted, the rule behind the calls is not given here.

`C[C@H]1c2cccc(O)c2C(O)=C2C(=O)C3(O)C(O)=C(C(N)=O)C(=O)[C@@H](N(C)C)[C@@H]3[C@@H](O)[C@@H]21` (stereo partly specified) gave PABP1 MLLE inh inactive and core dimer inh inactive.
`NC(N)=N/N=C(\N=Nc1ccccc1)c1ccc(Cl)cc1` gave PABP1 MLLE inh inactive.
CSc1nc(NCCOCCO)c2sc3nc(-c4ccco4)c4c(c3c2n1)CCC4 was read as PABP FP inh 94, eIF4H inh 94, PABP1 MLLE inh inactive, core dimer inh 87, NS3 helicase inh inactive and DNA FID counter inactive.
CCOC(=O)c1ccc2c(c1)n(CC)c(/C=C/N(C)c1ccccc1)[n+]2CC was read as PABP FP inh inactive, eIF4H inh inactive, PABP1 MLLE inh inactive, core dimer inh inactive, NS3 helicase inh inactive and DNA FID counter inactive.
For CN(C)c1ccc(/C=C/CNC[C@H]2O[C@@H](n3ccc(N)nc3=O)[C@H](O)[C@@H]2O)cc1 the results were PABP1 MLLE inh inactive.
CCCC(=O)Nc1cc(-c2nn(C)c(=O)c3ccccc23)ccc1N1CCOCC1 was read as PABP FP inh inactive, eIF4H inh inactive, PABP1 MLLE inh inactive, core dimer inh inactive, NS3 helicase inh inactive and DNA FID counter inactive.
CC1CC(C)(C)NC(=S)N1CCCC(=O)Nc1ccc(Cl)cc1 (stereo unspecified) was read as PABP FP inh 85, eIF4H inh active, PABP1 MLLE inh inactive, core dimer inh inactive, NS3 helicase inh inactive and DNA FID counter inactive.
For COc1ccc(NC(=O)CCN2CCN(c3ccccc3F)CC2)c(OC)c1 the results were PABP FP inh inactive, eIF4H inh inactive, PABP1 MLLE inh inactive, core dimer inh inactive, NS3 helicase inh inactive and DNA FID counter inactive.
For COc1ccc(NS(=O)(=O)c2ccc(F)c(Cl)c2)cn1 the results were PABP FP inh inconclusive, eIF4H inh inconclusive, PABP1 MLLE inh 46.7, core dimer inh inactive, NS3 helicase inh inactive and DNA FID counter inactive.
`O=C(N/N=C/c1cc(Br)c(O)c(Br)c1O)c1ccc2c(c1)OCCO2` gave PABP FP inh inactive, eIF4H inh 54.0, PABP1 MLLE inh inactive, core dimer inh inactive, NS3 helicase inh inactive and DNA FID counter inactive.
Screening CCc1nc2ccc(C(=O)NCCC(C)C)cn2c1N(C)Cc1ccc(OC)cc1 returned PABP1 MLLE inh inactive.
Screening CC(=O)Nc1ccc(-c2csc(N/N=C\c3ccncc3)n2)cc1 returned PABP FP inh inactive, eIF4H inh inactive, PABP1 MLLE inh inactive, core dimer inh inactive, NS3 helicase inh inactive and DNA FID counter inactive.
CCC1(C)Cc2c(sc3[nH]c(=O)[nH]c(=O)c23)CS1 (stereo unspecified) was read as PABP FP inh 66, eIF4H inh 66, PABP1 MLLE inh inactive, core dimer inh inactive, NS3 helicase inh inactive and DNA FID counter inactive.
Screening COc1ccc(C2=NNC(c3cc(Cl)cc4c3OCOC4)C2)c(O)c1 (stereo unspecified) returned PABP FP inh inactive, eIF4H inh 52, core dimer inh inactive, NS3 helicase inh inactive and DNA FID counter inactive.
Cc1ccc([C@H]2C(C#N)=C(N)Oc3cc(C)oc(=O)c32)o1 was read as PABP FP inh inactive, eIF4H inh inactive, PABP1 MLLE inh inactive, core dimer inh inactive, NS3 helicase inh inactive and DNA FID counter inactive.
`O=C(NCc1ccccn1)/C(=C/c1ccco1)NC(=O)c1ccccc1` gave PABP FP inh 0.3, eIF4H inh 82, PABP1 MLLE inh inactive, core dimer inh inactive, NS3 helicase inh inactive and DNA FID counter inactive.
For COC(=O)c1ccccc1CSc1nsc(/C=C/N(C)C)c1C#N the results were PABP FP inh active, eIF4H inh inactive, PABP1 MLLE inh inactive, core dimer inh inactive, NS3 helicase inh inactive and DNA FID counter inactive.
O=C1C(Cl)=C(NCCc2ccccc2)C(=O)c2ccccc21 was read as PABP1 MLLE inh 40.
Cn1nc(C(C)(C)C)cc1C(=O)N1CCCC(c2cc(C(=O)Nc3ccccc3Cl)no2)C1 (stereo unspecified) was read as PABP1 MLLE inh inactive.
Screening O=c1[nH]cnc2c1ncn2[C@@H]1O[C@H](COS(=O)(=O)O)[C@@H](O)[C@H]1O returned PABP1 MLLE inh inactive.
Screening O=C1CC(c2ccccc2)CC(=O)C1Sc1ccc(Cl)cc1 (stereo unspecified) returned PABP FP inh inactive, eIF4H inh inactive, PABP1 MLLE inh 42.1, core dimer inh inactive, NS3 helicase inh inactive and DNA FID counter inactive.
COc1ccccc1Nc1nc(N)nc(CN2CCN(Cc3ccccc3)CC2)n1 was read as PABP FP inh inactive, eIF4H inh inactive, PABP1 MLLE inh inactive, core dimer inh inactive, NS3 helicase inh inactive and DNA FID counter inactive.
CCN(CC)C(=O)CSC(=Nc1ccccc1F)NC#N was read as PABP FP inh 55.8, eIF4H inh 45.5, PABP1 MLLE inh inactive, core dimer inh inactive, NS3 helicase inh inactive and DNA FID counter inactive.
O=C(O)c1cc(-c2ccc(/C=C3\NC(=O)N(c4ccc(Cl)cc4)C3=O)o2)ccc1Cl was read as PABP FP inh 92, eIF4H inh 85, PABP1 MLLE inh inactive, core dimer inh inactive, NS3 helicase inh inactive and DNA FID counter inactive.
Screening O=c1ccn([C@@H]2O[C@H](CNCc3ccccc3OCc3ccc(Cl)cc3Cl)[C@@H](O)[C@H]2O)c(=O)[nH]1 returned PABP1 MLLE inh inactive.
Screening CCOC(=O)N1CCc2c(sc(NC(=O)c3ccc(S(=O)(=O)N4CCCC4)cc3)c2C#N)C1 returned PABP FP inh inactive, eIF4H inh inactive, PABP1 MLLE inh inactive, core dimer inh inactive, NS3 helicase inh inactive and DNA FID counter inactive.
For CC(NC(=O)c1ccccc1Br)C1CC2CCC1C2 (stereo unspecified) the results were PABP1 MLLE inh inactive and core dimer inh inactive.
Screening Cc1oc2c(C)c(O)ccc2c(=O)c1-c1nncn1-c1ccccc1 returned PABP FP inh 22, eIF4H inh inconclusive, PABP1 MLLE inh inactive, core dimer inh inactive, NS3 helicase inh inactive and DNA FID counter inactive.
`C=CCn1c(O)c(N=NC(=O)OCC)c2ccccc21` gave PABP FP inh inactive, eIF4H inh active, PABP1 MLLE inh inactive, core dimer inh inactive, NS3 helicase inh inactive and DNA FID counter inactive.
`Cc1nn(-c2ccc(Cl)cc2)c(Cl)c1/C=N/NC(=O)c1ccc(NS(=O)(=O)c2cccs2)cc1` gave PABP1 MLLE inh inactive and core dimer inh 54.
`CC(/C=C1\SC(=S)N(NC(=O)c2ccccc2C)C1=O)=C\c1ccccc1` gave PABP FP inh inactive, eIF4H inh inactive, PABP1 MLLE inh inactive, core dimer inh inactive, NS3 helicase inh inactive and DNA FID counter inactive.
`CCc1ccc(S(=O)(=O)NCc2ccc(C(=O)NCCN(Cc3ccccc3)C(C)C)cc2)cc1` gave PABP1 MLLE inh inactive.

Bioassay records: PubChem BioAssay, several laboratories
